Assay results pooled from the literature.
Each line is one published result; the experiments were not run side by side. pEC50, pIC50: −log10 of the molar value.
Effect on: cell growth or viability

Cc1nc(Nc2ccc3c(c2)CC(=O)N3)c2ccccc2n1  pIC50 (BEAS-2B; MTT): 5.06
C=CC(=O)NC1CCN(c2ncc3ncnc(Nc4ccc(Oc5ccc6c(c5)ncn6C)c(C)c4)c3n2)CC1  pEC50 (647-V): 5.64
C[C@@H]1CN(c2ccc(-c3cc(C(=O)NCCOCCOCCOCCOCCOCCOCCNC(=O)/C=C/c4[nH]cc(C(=O)N[C@@H](CC(N)=O)c5ccc(F)c(Cl)c5)c4-c4ccc(Cl)cc4F)ccc3F)cc2NC(=O)c2ccc(F)cc2C(F)(F)F)C[C@H](C)N1C  viability (MV4-11; 4.64 µM; 5 days): 43.9%
Cc1c(C(=O)O)ccc2c3n(nc12)[C@@H]1[C@H](C3)N(CC2CC2)[C@@]2(C(=O)Nc3cc(Cl)ccc32)[C@H]1c1cccc(Cl)c1F  pIC50 (human Fibroblast; ATP luminescence): 7.92
C=CC(=O)N1C[C@@H](n2nc(C#Cc3c(F)cc4c(ncn4C4CC4)c3F)c(C(N)=O)c2NC)C[C@@H]1COC  pIC50 (RBE; MTT; 72 h): < 6.00
CN1Cc2c(N)cccc2C(=O)N1C1CCC(=O)NC1=O (stereo not drawn)  pIC50 (MV4-11; CCK-8; 96 h): > 6.48
Cc1nc(Nc2ccc3c(c2)/C(=C/c2ccccc2)C(=O)N3C)c2ccccc2n1  pIC50 (BEAS-2B; MTT): 4.70
CC1(C)CCC(CN2CCN(c3ccc(C(=O)NS(=O)(=O)c4ccc(NCC5CCOCC5)c([N+](=O)[O-])c4)c(Oc4cnc5[nH]ccc5c4)c3)CC2)=C(c2ccc(Cl)cc2)C1  pIC50 (MV4-11; ATP luminescence; 48 h): 7.92
Cc1nc(Nc2ccc3c(c2)/C(=C/c2ccccc2C)C(=O)N3)c2ccccc2n1  pIC50 (BEAS-2B; MTT): 5.06
Cc1noc2c1-c1ccccc1C(c1ccc(Cl)cc1)=N[C@H]2CC(N)=O  pIC50 (MV4-11; ATP luminescence; 72 h): 6.39
Cc1nc(Nc2ccc3c(c2)C(C)(C)C(=O)N3)c2ccccc2n1  pIC50 (BEAS-2B; MTT): 4.42
C[C@@H]1CN(c2ccc(-c3cc(C(=O)NCCOCCOCCOCCOCCNC(=O)Cn4cc(-c5[nH]cc(C(=O)N[C@@H](CC(N)=O)c6ccc(F)c(Cl)c6)c5-c5ccc(Cl)cc5F)cn4)ccc3F)cc2NC(=O)c2c[nH]c(=O)cc2C(F)(F)F)C[C@H](C)N1C  viability (MV4-11; 4.64 µM; 5 days): 27%
COc1cc2ncnc(Nc3ccc4c(c3)/C(=C/c3ccccc3)C(=O)N4)c2cc1OC  pIC50 (BEAS-2B; MTT): 4.76
CC(C)c1ccccc1[C@@H]1CCCN1C1CC2(CCN(c3ccc(C(=O)NS(=O)(=O)c4ccc(NC[C@H]5CC[C@](C)(O)CC5)c([N+](=O)[O-])c4)c(Oc4cnc5[nH]ccc5c4)c3)CC2)C1  pIC50 (KMS-12-PE; ATP luminescence; 48 h): 9.07
Cn1cc(-n2cnc3c(NCc4nc5cc(Cl)c(Cl)cc5[nH]4)nc(N4CCOCC4)nc32)cn1  pEC50 (MDA-MB-468; 5 days): 8.04
